A selection: hits, their analogues and other compounds. The true share with any hit is near 3.7%.
KCNQ1 pot = human KCNQ1 channel potentiation or activation | 310,000 tested, 0.35% active | B-score at 10 µM | CHO-K1 KCNQ1, thallium flux FluxOR fluorescence; stronger effect = higher value;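 active means fluorescence ratio B-score, a plate-corrected score, at least three library SD, with initial intensity B-score within 5 SD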
Target sequence (P51787 whole entry, looked up): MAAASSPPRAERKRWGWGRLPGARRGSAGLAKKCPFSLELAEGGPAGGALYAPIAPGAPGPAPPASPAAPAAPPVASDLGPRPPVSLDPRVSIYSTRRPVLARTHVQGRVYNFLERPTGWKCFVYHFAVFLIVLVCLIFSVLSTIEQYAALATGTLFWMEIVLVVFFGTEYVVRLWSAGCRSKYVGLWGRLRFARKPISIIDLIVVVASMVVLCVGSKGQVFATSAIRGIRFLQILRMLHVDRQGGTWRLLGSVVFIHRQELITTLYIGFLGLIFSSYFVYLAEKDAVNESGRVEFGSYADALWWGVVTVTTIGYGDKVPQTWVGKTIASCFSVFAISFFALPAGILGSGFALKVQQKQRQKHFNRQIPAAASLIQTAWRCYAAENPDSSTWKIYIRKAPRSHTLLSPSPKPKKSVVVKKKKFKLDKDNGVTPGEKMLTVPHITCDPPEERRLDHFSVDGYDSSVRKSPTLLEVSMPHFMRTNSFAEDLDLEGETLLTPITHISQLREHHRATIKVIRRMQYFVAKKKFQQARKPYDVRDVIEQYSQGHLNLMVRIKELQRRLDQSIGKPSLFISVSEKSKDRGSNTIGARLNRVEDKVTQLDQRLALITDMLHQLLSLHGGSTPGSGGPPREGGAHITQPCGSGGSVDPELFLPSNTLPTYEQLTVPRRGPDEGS
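System: CHO-K1 cells stably expressing KCNQ1 / Medium: assay buffer for compound exposure, DMSO matched across wells / Reagent: thallium- and potassium-containing depolarizing buffer / Compound: one concentration, matched DMSO / Incubation: 20 min compound pretreatment at room temperature / Measured by: kinetic FluxOR fluorescence, 10 s baseline plus 110 s post-stimulus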
KCNQ1 block = inhibitors of human KCNQ1 potassium channel; B-score at 10 µM; 310,000 tested, 1.3% active; AID 2642; P51787; CHO-K1 KCNQ1, FluxOR thallium flux fluorescence; stronger effect = higher value;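 active means compounds whose thallium flux B-score, printed positive for inhibition, exceeds three library SD while starting fluorescence stays within three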;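 further: channel opened by potassium depolarization with thallium stimulus after 20 min compound exposure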
Kir21 block = blocks the mouse Kir2.1 inward-rectifier potassium channel. HEK293-Kir2.1, FluxOR thallium flux fluorescence; stronger effect = lower value. P35561. 310,000 tested, 0.85% active. B-score at 10 µM;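 active means fluorescence ratio B-score at or below minus 3 SD of library scores, with starting-brightness B-score within 2 SD, cut at about -4.2 in these data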;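 further: channel flux triggered by added potassium and thallium sulfate stimulus; B-score of peak minus minimum fluorescence over baseline after thallium stimulus; more negative B-score means stronger Kir2.1 block with less thallium influx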
hERG rescue = shields human hERG channel from block by proarrhythmic agents; CHO-hERG, FluxOR thallium flux, dofetilide IC70 present; 310,000 tested, 0.51% active; Q12809; activation (rescue from dofetilide block), less the hit threshold, % at 10 µM; AID 1511;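 active means activation above the mean of controls blocked by dofetilide plus 5 SD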;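 further: thallium influx through hERG after potassium depolarization seen as dye fluorescence rise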
KCNK9 block = blocks the human KCNK9 two-pore domain potassium channel. Q9NPC2. HEK293 KCNK9, FluxOR thallium flux fluorescence; stronger effect = lower value. B-score at 10 µM. 310,000 tested, 1.2% active. AID 488922;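 active means ratio B-score over 3 SD below the library mean, with starting fluorescence within 5 SD of its mean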;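 further: negative B-score means less thallium flux so channel inhibition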
KCNK3 block = human KCNK3 channel inhibition, primary screen; O14649; CHO-KCNK3 thallium flux, FluxOR fluorescence; stronger effect = lower value; B-score at 10 µM; 340,000 tested, 0.84% active; AID 602410;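 active means B-score under library mean minus 4 SD, starting fluorescence ratio at most library mean plus 5 SD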;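 further: more negative B-score means stronger inhibition of thallium flux through KCNK3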
Of the large screens only hits and unclear results are named; the others gave an inactive call.

CO/N=C(/CS(=O)c1ccc(Br)cc1)c1ccc(OC)cc1 (centres undefined)	Kir21 block -8.9
CN(C)CCNc1ncnc2oc(-c3ccccc3)c(-c3ccccc3)c12	Kir21 block -4.7
CC(C)c1ccc(CN2CC(C(=O)Nc3ccccc3)CC2=O)cc1 (centres undefined)	none
Cc1ccc(Sc2ncccc2COC(=O)Nc2c(C)cccc2C)cc1	Kir21 block -4.6
CCOC(=O)C1=C(c2ccccc2)NC(=O)NC1c1ccc(O)c(Cl)c1 (centres undefined)	Kir21 block -7.8, hERG rescue 13
CCC(C)c1ccc(NC(=O)N2CCN(C(=O)C3CCCO3)CC2)cc1 (centres undefined)	none
Cc1nc(C)c(-c2ccc(SCc3ccccc3C)nn2)s1	KCNK9 block -7.9
CNc1ccc(/C=C/C(=O)c2ccc3c(c2)OCCO3)cc1[N+](=O)[O-]	KCNQ1 block 10
Cc1cc(C)n2nc(C(=O)N3CCOCC3)nc2n1	hERG rescue 8.0
CCOC(=O)c1ccc(/C=C2/C=C(c3ccccc3)N(c3ccc(Cl)c(C(=O)O)c3)C2=O)cc1	KCNQ1 block 11
Fc1ccc(C(CCNCc2cccs2)c2ccco2)cc1 (centres undefined)	Kir21 block -4.5
C=CC[C@@H](Cc1ccc(F)cc1)C(=O)OC[C@@H]1CCCN1C(=O)[C@@H](CC=C)CC(=O)N(CCO)Cc1ccccc1	none (no result: KCNQ1 pot, KCNQ1 block, Kir21 block, hERG rescue, KCNK9 block)
Cc1ccc2[nH]c(=O)c(CN(CCc3ccccc3)C(c3nnnn3Cc3ccco3)C(C)C)cc2c1 (centres undefined)	KCNK3 block -8.9
Cc1ccc(CS(=O)(=O)CCC(=O)N2CCOCC2)cc1	none
CCOc1ccc(CCNC(=O)c2cc(-c3ccccc3)c(N3CCOCC3)s2)cc1	none
Nc1cc2c(cc1[N+](=O)[O-])OCCOCCOCCO2	hERG rescue 6.4
O=C(Cn1c(CO)nc2ccccc21)Nc1ccccc1Cl	Kir21 block -9.4
O=C(Nc1ccc(Cl)cc1)N1CCC(c2nc(-c3cccs3)no2)CC1	KCNQ1 block 6
CC(=O)OCCC(NS(=O)(=O)OCC(Cl)(Cl)Cl)c1ccccc1 (centres undefined)	none
Cc1ccc(CNC(=O)C2CCCN(c3nc(C)cc(C)n3)C2)cc1 (centres undefined)	none
Cc1ccc(C(=O)Nc2nc3ccc(S(C)(=O)=O)cc3s2)o1	hERG rescue 38.1
CCCn1c(=O)c(C(=O)NCCc2ccc(Cl)cc2)c(O)c2ccccc21	KCNQ1 block 7
C=CCn1c2ccccc2c2nnc(SCN3C(=O)c4ccccc4C3=O)nc21	KCNQ1 block 6
C=CCNC(=O)C1COc2ccccc2O1 (centres undefined)	none
COc1cc(/C=N/N=C(N)N)ccc1OCc1ccccc1Cl	KCNQ1 block 10, Kir21 block -16
COc1cc(CNCCc2ccccc2)cc(Cl)c1OCc1ccccc1	KCNQ1 block 7, Kir21 block -13.4
COc1cc(C2C(C#N)=C(N)Oc3cc(O)ccc32)cc2c1OCO2 (centres undefined)	none
O=C(CCC1N=C2c3ccccc3N=C(SCc3ccc(Cl)cc3)N2C1=O)NCc1ccco1 (centres undefined)	KCNK9 block -7.75
CCn1c(-c2cc(-c3ccc(C)cc3)nc3ccccc23)n[nH]c1=S	none
CC1CCCN(c2nc3ccccc3nc2C(C#N)S(=O)(=O)c2cccs2)C1 (centres undefined)	none
COc1cc(NC(=O)c2ccc(F)cc2)c(OC)cc1NC(=O)CN1CCOCC1	none
COC(=O)c1sc(NC(=S)NC(=O)c2cccc(C)c2)nc1C	hERG rescue 6.2
CC1(C)CC(=O)c2c(O)c(-c3ccccc3)c(=O)n(-c3ccccc3)c2C1	none
CN(C)NC1=CC(=[N+]2CCCC2)CC(C)(C)C1	none
COc1cc(NS(=O)(=O)c2ccc(NC(=O)/C=C/C(=O)O)cc2)nc(OC)n1	none
CCOC(=O)c1c(N)sc2c(OCC)c(Br)ccc12	none
O=C(CCN1CCOCC1)Nc1ccccc1	hERG rescue 5.1
Cc1ccc(OCCC(=O)OCC(=O)Nc2cc(C)nn2-c2ccccc2)cc1	none
CCC(C)(c1nnnn1-c1c(C)cccc1C)N(N=O)c1ccccc1Cl (centres undefined)	none (no result: KCNQ1 pot, KCNQ1 block, Kir21 block, hERG rescue, KCNK9 block)
N#C/C(=N\Nc1ccccc1F)c1nc(-c2ccccc2)cs1	hERG rescue 18
COc1ccc(CN2C(=O)c3ccccc3C(/C=N\OCc3ccc(F)cc3)C2=O)cc1 (centres undefined)	KCNQ1 block 10
COc1cc(CNCCO)cc(Cl)c1OCc1ccccc1Cl	Kir21 block -7.03
O=C(CSc1nc2ccccc2c(=O)n1Cc1ccco1)N1CCN(c2ccccc2)CC1	none
C=CCn1c(SCc2ccc(C#N)cc2)nnc1-c1cccc(Cl)c1	Kir21 block -10.8
CCCn1nc(C(=O)Nc2nnc(CC)s2)c2ccccc2c1=O	none
OCCNCc1cccc(OCc2ccc(Cl)cc2)c1	Kir21 block -8.7
COc1ccccc1NS(=O)(=O)c1cc(C(=O)NCCCN2CCCC2=O)ccc1C	none (no result: KCNQ1 pot, KCNQ1 block, Kir21 block, hERG rescue, KCNK9 block)
CN(Cc1ccccc1)C(=O)c1cccc(NC(=O)C2CCCN(C(=O)OC(C)(C)C)C2)c1 (centres undefined)	none (no result: KCNQ1 pot, KCNQ1 block, Kir21 block, hERG rescue, KCNK9 block)
C=CCn1c(SCc2ccc(C(=O)Nc3nccs3)cc2)nnc1-c1ccc(C)c(Cl)c1	KCNK9 block -7.2
Cc1cc(Br)ccc1NC(=O)CN(C)C(=O)C1CSC2(C)CCC(=O)N12 (centres undefined)	none (no result: KCNQ1 pot, KCNQ1 block, Kir21 block, hERG rescue, KCNK9 block)
CN(C)S(=O)(=O)c1cccc(NC(=S)N/N=C/c2ccc(O)c(O)c2O)c1	Kir21 block -5.36
CCOc1ccc(NC(=O)CS(=O)CC(=O)Nc2cccnc2)cc1 (centres undefined)	none
CC[n+]1ccc(/C=C/c2ccc(N(C)C)cc2)c2ccccc21	KCNK3 block -9.93 (no result: KCNQ1 pot, KCNQ1 block, Kir21 block, hERG rescue, KCNK9 block)
CCOc1ccc(C(=O)Nc2nnc(S(=O)(=O)Nc3ccccc3C)s2)cc1	none
CCC(C)(C)n1nnnc1C(c1cccnc1)N1CCC(Cc2ccccc2)CC1 (centres undefined)	KCNK9 block -7.6
CC(c1ccccc1)n1c(-c2ccncc2)n[nH]c1=S (centres undefined)	none
O=C(COc1cccc2ccccc12)N/N=C/c1ccccc1OCc1ccc(C(=O)O)cc1	KCNQ1 block 11
CCN(CC)C(=O)c1cc2sc3ccccc3c2s1	KCNK9 block -7.5
CCCP(=O)(CCC)CCP(=O)(c1ccccc1)c1ccccc1	none
C=CCN1C(=O)/C(=C/c2ccc(OC(C)=O)c(OCC)c2[N+](=O)[O-])SC1=S	KCNQ1 block 12
Cc1cc(Cl)ccc1NC(=S)NCCC(c1ccccc1)c1ccccc1	KCNQ1 block 11
O=C(/C=C/c1ccc(Cl)cc1)c1cccnc1	Kir21 block -7.93
COc1cccc(CN(C)C(=O)c2ccc(OCC(=O)Nc3cccc(C(F)(F)F)c3)c(OC)c2)c1	KCNQ1 block 9
COc1ccc2nc(SCC(=O)O)nc(C)c2c1	none (no result: KCNQ1 pot, KCNQ1 block, Kir21 block, hERG rescue, KCNK9 block)
COc1ccccc1N1CCN(S(=O)(=O)CCNC(=O)C23CC4CC(CC(C4)C2)C3)CC1	none
CCC(C)(C)C1CCC2(CC1)NC(=O)N(CC(=O)Nc1cc(C(F)(F)F)ccc1N1CCOCC1)C2=O (centres undefined)	none
O=C(NCC(=O)N(Cc1ccccc1)C(C(=O)NC1CCCCC1)c1ccco1)c1ccco1 (centres undefined)	none
